These results are taken from article PMC9049141 (RSC Advances, 2020).

Square brackets hold non-standard residues; d marks the D form. Ends that are not written are not given here. * marks the point of attachment. FITC = O=C1OC2(c3ccc(O)cc3Oc3cc(O)ccc32)c2ccc(NC(=S)*)cc21; Stearoyl = CCCCCCCCCCCCCCCCCC(=O)*; Palmitoyl = CCCCCCCCCCCCCCCC(=O)*; Myristoyl = CCCCCCCCCCCCCC(=O)*; Aib = CC(C)(N)C(=O)O; Ahx = NCCCCCC(=O)O

The term Kd denotes a measure of binding affinity in units of concentration. By half-life is commonly meant the time in which the quantity being followed falls by half.

The target of series [1] is HSA (Homo sapiens, UniProt P02768). Put plainly: Albumin binding affinity by surface plasmon resonance. As to conditions: for k a / k d: SPR, BIAcoT200 system, HSA; for Kd: human, HSA (human serum albumin), surface plasmon resonance.
Series [2] in a line: Plasma stability test in human plasma with or without HSA. It is filed as in vitro ADME. The method, boiled down: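 Albumin-depleted human plasma was prepared with a blue-dye albumin removal kit. Test peptides at a final 1 mg L−1 were incubated at 37 °C in human plasma with or without HSA. Samples were taken at time points from 0 to 144 h and analysed by LC-MS/MS.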
A short description of series [3]: Pharmacokinetic study in rhesus monkey. The conditions noted are these: plasma, sc. It is filed as in vivo. The method, boiled down:
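Male rhesus monkeys received one s.c. dose of test compound at 10, 30 or 90 nmol kg−1. Blood was drawn pre-dose and at 1, 2, 4, 8, 24, 36, 48, 72, 96, 120, 144 and 168 h. Intact peptide and free GLP-1 (A8Aib) in plasma were quantified by LC-MS/MS.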

In series [4] the test system is GK rats. The series is described as follows: Modified multiple OGTTs. The series is classed as in vivo. The method, boiled down: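 Male GK rats (purchased at 6–8 weeks) got one s.c. dose of saline, test compound (10, 30, 90 nmol kg−1) or a reference GLP-1 analog (90 nmol kg−1). Repeated oral glucose challenges followed, the first at 0.5 h after dosing. Glucose was read by glucometer. AUCs were taken for 0–2, 72–74 and 144–146 h, and the percent AUC reduction was calculated versus saline.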

The subject of series [5] is db/db mice. Put plainly: Oral glucose tolerance test. The series is classed as in vivo. The method, boiled down: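 Male db/db mice were fasted overnight and split into five groups. They received saline or test compound s.c. at 10, 30, 90 or 150 nmol kg−1, half an hour before an oral glucose load of 2.0 g kg−1. Blood glucose was read by handheld glucometer before and 15, 30, 60 and 120 min after the load. Data are mean ± SD with one-way ANOVA.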

For series [6], the system named is db/db mice. The series is described as follows: Chronic in vivo study, 8 weeks, db/db mice. As to conditions: for ALT / AST / HDL / LDL / LDL/HDL / TC / TG: db/db mice serum, 8 weeks twice-weekly s.c.; for decrease of OGTT AUC after 8 week treatment compared with day 0: n = 8. The method, boiled down: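 Male db/db mice (purchased at 6–8 weeks, housed six per cage, 12 h light–dark) got twice-weekly s.c. saline, a reference GLP-1 analog (90 nmol kg−1) or test compound (10, 30, 90 nmol kg−1) for eight weeks. Blood biochemical parameters were measured on an automatic biochemical analyzer. Pancreas was paraffin-embedded and H&E-stained. Data are mean ± SD; one-way ANOVA, P < 0.05.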

The subject of series [7] is db/db mice. Put plainly: Hypoglycemic duration test. The series is classed as in vivo. The conditions noted are these: non-fasted db/db mice. The method, boiled down: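 Non-fasted db/db mice with free food and water got one s.c. dose of saline, a reference GLP-1 analog (90 nmol kg−1) or test compound (10, 30, 90 nmol kg−1). Tail-vein blood was sampled at 0, 0.5, 1, 2, 4, 8, 24, 36, 48, 72, 120, 168 and 216 h, with glucose by glucometer. Hypoglycemic duration was the time BGL stayed under 8.35 mmol L−1. Data are mean ± SD; one-way ANOVA.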

The mark [8] stands for this setting: human plasma without albumin (HSA-free).
[9] abbreviates: single s.c. 10 nmol kg^−1, n = 8.
[10] abbreviates: single s.c. 30 nmol kg^−1, n = 8.
The mark [11] stands for this setting: single s.c. 90 nmol kg^−1, n = 8.

Sequence of HSA (P02768 25-609): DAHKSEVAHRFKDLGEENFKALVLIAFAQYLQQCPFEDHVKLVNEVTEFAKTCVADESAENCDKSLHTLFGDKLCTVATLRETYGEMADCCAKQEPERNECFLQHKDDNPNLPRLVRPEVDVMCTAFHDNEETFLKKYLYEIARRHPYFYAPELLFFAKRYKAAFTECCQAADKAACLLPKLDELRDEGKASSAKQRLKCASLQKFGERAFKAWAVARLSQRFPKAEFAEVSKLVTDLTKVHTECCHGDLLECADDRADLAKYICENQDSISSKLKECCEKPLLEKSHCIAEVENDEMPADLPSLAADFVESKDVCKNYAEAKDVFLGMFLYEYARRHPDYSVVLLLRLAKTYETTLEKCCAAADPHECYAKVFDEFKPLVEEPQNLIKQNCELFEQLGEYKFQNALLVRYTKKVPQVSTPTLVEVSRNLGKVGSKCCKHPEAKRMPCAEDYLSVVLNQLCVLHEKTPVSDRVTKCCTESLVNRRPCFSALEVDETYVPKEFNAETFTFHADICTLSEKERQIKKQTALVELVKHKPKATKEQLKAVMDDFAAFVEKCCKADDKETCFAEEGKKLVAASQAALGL

In the case of “{FITC-Ahx}-EYEEK(Myristoyl)YEGGGGSGGGGSFNPRH[Aib]EGTFTSDVSSYLEGQAAKEFIAWLVKGRG (N-terminus assumed) [PES13]”, in series [1], the k a came to 11000 M⁻¹ s⁻¹, the k d came to 0.00422 s⁻¹ and binding was put at a Kd of 383 nM. In series [2] (human plasma with HSA), this substance gave a half-life at 1 mg L^−1 of 68.7 h. Besides, the half-life at 1 mg L^−1 in series [2] (setting [8]) was 64.4 h.

With “{FITC-Ahx}-EYEEK(Palmitoyl)YEGGGGSGGGGSFNPRH[Aib]EGTFTSDVSSYLEGQAAKEFIAWLVKGRG (N-terminus assumed) [PES14]”, the results for the half-life in series [3] (10 nmol kg^−1), in series [3] (30 nmol kg^−1) and in series [3] (90 nmol kg^−1) were 62.6 h, 78.8 h and 95.1 h, respectively. Moreover, the results for the “AUC-lowering percentage in third OGTT (144–146 h) versus placebo” value in series [4] (setting [9]), in series [4] (setting [10]) and in series [4] (setting [11]) were 22.1%, 31.0% and 44.7%, respectively. In addition, the “glucose AUC in OGTT” value in series [5] (single s.c. 90 nmol kg^−1, AUC0–120 min) is 780.17 nmol/L/min; in series [5] (single s.c. 150 nmol kg^−1, AUC0–120 min), 738.56 nmol/L/min. The same substance returned a k a in series [1] of 14500 M⁻¹ s⁻¹. The k d in series [1] was found to be 0.0101 s⁻¹. In addition, binding in series [1] was characterised by a dissociation constant (Kd) of 696 nM. The values for the half-life at 1 mg L^−1 in series [2] (human plasma with HSA) and in series [2] (setting [8]) were over 72 h and 60.1 h, respectively. The ALT in series [6] (10 nM kg^−1, mean ± SD n = 8) amounted to 59.2 ± 2.8 IU L^−1; in series [6] (30 nM kg^−1, mean ± SD n = 8), 55.0 ± 4.0 IU L^−1. The AST is given as 158 ± 12.2 IU L^−1 in series [6] (10 nM kg^−1, mean ± SD n = 8) and 140 ± 9.9 IU L^−1 in series [6] (30 nM kg^−1, mean ± SD n = 8). Also, the HDL in series [6] (10 nM kg^−1, mean ± SD n = 8) was found to be 2.5 ± 0.6 mmol/L; in series [6] (30 nM kg^−1, mean ± SD n = 8), 2.5 ± 0.5 mmol/L. In addition, the LDL was 1.6 ± 0.3 mmol/L in series [6] (10 nM kg^−1, mean ± SD n = 8) and 1.4 ± 0.2 mmol/L in series [6] (30 nM kg^−1, mean ± SD n = 8). The LDL/HDL in series [6] (10 nM kg^−1, mean ± SD n = 8) came to 0.64 ± 0.19; in series [6] (30 nM kg^−1, mean ± SD n = 8) it was 0.44 ± 0.15. Besides, the TC in series [6] (10 nM kg^−1, mean ± SD n = 8) is 4.8 ± 0.6 mmol/L; in series [6] (30 nM kg^−1, mean ± SD n = 8), 4.4 ± 0.3 mmol/L. The TG in series [6] (10 nM kg^−1, mean ± SD n = 8) was 1.1 ± 0.1 mmol/L; in series [6] (30 nM kg^−1, mean ± SD n = 8) it was 1.0 ± 0.7 mmol/L. Besides, the “area and number of pancreatic islets” value in series [6] (db/db mice, 8 weeks, H&E staining, compared with saline) is listed as “increased”. The “reduction of LDL/HDL ratio” value in series [6] (db/db mice, after 8 week exposure) is listed as “up to 47%”. Besides, the insulin immunoreactivity entry in series [6] (db/db mice, chronic treatment 8 weeks, pancreas sections) is “preserved proper insulin immunoreactivity”. Further, the “decrease of OGTT AUC after 8 week treatment compared with day 0” value in series [6] (db/db mice, twice-weekly s.c. 10 nmol kg^−1, 8 weeks) worked out at 17.1%; in series [6] (db/db mice, twice-weekly s.c. 30 nmol kg^−1, 8 weeks), 28.9%; in series [6] (db/db mice, twice-weekly s.c. 90 nmol kg^−1, 8 weeks), 58.2%. The “body weight gain, food intake and fat%” value in series [6] (db/db mice, twice-weekly s.c. 10, 30 and 90 nmol kg^−1, 56 days, vs saline) was “obviously reduction”. Besides, the “time hypoglycemic effects maintained” value in series [7] (single s.c. 10 nmol kg^−1) is given as “more than 120 h”; in series [7] (single s.c. 30 nmol kg^−1), over 168 h; in series [7] (single s.c. 90 nmol kg^−1), over 216 h. Further, the “decrease of BGL AUC for 0–192 h compared with saline” value in series [7] (setting [9]) was 38.4%; in series [7] (setting [10]) it was 49.3%; in series [7] (setting [11]) it was 65.0%. Further, the “duration for BGLs rebound over 8.35 mmol L^−1” value is 22.3 h in series [7] (setting [10]) and 50.8 h in series [7] (setting [11]). The “time for BGLs to reach the normoglycemic value” in series [7] (single s.c. 30 and 90 nmol kg^−1) is given as at most 2 h.

In series [1], “{FITC-Ahx}-EYEEK(Stearoyl)YEGGGGSGGGGSFNPRH[Aib]EGTFTSDVSSYLEGQAAKEFIAWLVKGRG (N-terminus assumed) [PES15]” returned a k a of 21800 M⁻¹ s⁻¹, a k d of 0.0112 s⁻¹ and a Kd of 512 nM. Also, the half-life at 1 mg L^−1 in series [2] (human plasma with HSA) was 56.5 h. The substance also had a half-life at 1 mg L^−1 in series [2] (setting [8]) of 48.5 h.

As to “{FITC-Ahx}-EYK(Palmitoyl)EEYEGGGGSGGGGSFNPRH[Aib]EGTFTSDVSSYLEGQAAKEFIAWLVKGRG (N-terminus assumed) [PES08]”, in series [1], the k a stood at 26700 M⁻¹ s⁻¹, the k d is 0.0942 s⁻¹ and binding was put at a Kd of 3530 nM.

On to “{FITC-Ahx}-EYK(Stearoyl)EEYEGGGGSGGGGSFNPRH[Aib]EGTFTSDVSSYLEGQAAKEFIAWLVKGRG (N-terminus assumed) [PES09]”, for which, in series [1], the k a turned out to be 12100 M⁻¹ s⁻¹, the k d was 0.0531 s⁻¹ and the Kd worked out at 4320 nM.

Regarding “{FITC-Ahx}-K(Myristoyl)EYEEYEGGGGSGGGGSFNPRH[Aib]EGTFTSDVSSYLEGQAAKEFIAWLVKGRG (N-terminus assumed) [PES01]”, in series [1], the k a was 6900 M⁻¹ s⁻¹, the k d stood at 0.0182 s⁻¹ and binding was characterised by a dissociation constant (Kd) of 2660 nM.

In series [1], “{FITC-Ahx}-K(Stearoyl)EYEEYEGGGGSGGGGSFNPRH[Aib]EGTFTSDVSSYLEGQAAKEFIAWLVKGRG (N-terminus assumed) [PES03]” yielded a k a of 12800 M⁻¹ s⁻¹, a k d of 0.0322 s⁻¹ and a Kd of 2510 nM.
